Reference: ChEMBL document CHEMBL1821581, “Synthesis, antiproliferative activities and in vitro biological evaluation of novel benzofuransulfonamide derivatives” (Bioorg Med Chem Lett, 2011)

Columns and labels:
[1] = tested on: HepG2; assay: Antiproliferative activity against human HepG2 cells after 48 hrs by MTT assay; format: functional, cell-based; details: HepG2, 48 h
Summary of the method: (§1)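 Cells seeded at 2000/well, cultured 24 h, then exposed to compounds 48 h. MTT (10 mg/mL stock, 10 µL/well) added for 2.5 h at 37 °C; supernatant removed, DMSO added 15–20 min, absorbance read at 570 nm. IC50 reported as mean of three independent experiments.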

[2] = tested on: PC-3; assay: Antiproliferative activity against human PC3 cells after 48 hrs by MTT assay; format: functional, cell-based; details: PC-3, 48 h; summary of the method: as §1
[3] = tested on: NCI-H460; assay: Antiproliferative activity against human NCI-H460 cells after 48 hrs by MTT assay; format: functional, cell-based; details: NCI-H460, 48 h; summary of the method: as §1
[4] = tested on: HeLa; assay: Antiproliferative activity against human HeLa cells after 48 hrs by MTT assay; format: functional, cell-based; summary of the method: as §1
[5] = tested on: NCI-H460; assay: Induction of apoptosis in human NCI-H460 cells at 2.5 uM after 48 hrs using annexin V-FITC and propidium iodine staining by flow cytometric analysis (reference value: 3.82%); format: functional
[6] = tested on: NCI-H460; assay: Induction of apoptosis in human NCI-H460 cells at 10 uM after 48 hrs using annexin V-FITC and propidium iodine staining by flow cytometric analysis (reference value: 3.82%); format: functional

| IC50 [1] [µM] | IC50 [2] [µM] | IC50 [3] [µM] | IC50 [4] [µM] | Compound | Activity [5] [%] | Activity [6] [%] |
| --- | --- | --- | --- | --- | --- | --- |
| 5.68 | 15.9 | 8.89 | 12.2 | CCOC(=O)c1oc2ccc(NS(=O)(=O)c3ccc(F)cc3)cc2c1C |  |  |
| > 40 | > 40 | > 40 | > 40 | CC(=O)Nc1ccc2oc(C(=O)c3ccccc3)c(C)c2c1 |  |  |
| 24.1 | 38.2 | 34.8 | 10.6 | Cc1c(C(=O)c2ccccc2)oc2ccc(NS(=O)(=O)c3ccc(F)cc3)cc12 |  |  |
| 7.53 | 8.56 | 4.13 | 9.37 | CCOC(=O)c1oc2ccc(S(=O)(=O)Nc3ccc(F)cc3)cc2c1C | 33.88 | 41.09 |

The remaining lines, values behind:

| Compound | IC50 [1] [µM] | IC50 [2] [µM] | IC50 [3] [µM] | IC50 [4] [µM] | Activity [5] [%] | Activity [6] [%] |
| --- | --- | --- | --- | --- | --- | --- |
| Cc1c(C(=O)c2ccccc2)oc2ccc(S(=O)(=O)Nc3ccc(F)cc3)cc12 | 32.2 | 22.1 | 22.6 | 15.4 |  |  |
| Cc1c(C(=O)c2ccccc2)oc2ccc(NC(=O)c3ccc(F)cc3)cc12 | 31.2 | 13.5 | 15.6 | 18.8 |  |  |
